{
  "source": "ChEMBL document CHEMBL2406928",
  "about": "“Discovery of novel insulin-like growth factor-1 receptor inhibitors with unique time-dependent binding kinetics” (ACS Med Chem Lett, 2013)",
  "key": {"[1]": {"biological_target": "Insulin-like growth factor 1 receptor (Homo sapiens) (UniProt P08069)", "sequence (P08069 31-736 limits assumed)": "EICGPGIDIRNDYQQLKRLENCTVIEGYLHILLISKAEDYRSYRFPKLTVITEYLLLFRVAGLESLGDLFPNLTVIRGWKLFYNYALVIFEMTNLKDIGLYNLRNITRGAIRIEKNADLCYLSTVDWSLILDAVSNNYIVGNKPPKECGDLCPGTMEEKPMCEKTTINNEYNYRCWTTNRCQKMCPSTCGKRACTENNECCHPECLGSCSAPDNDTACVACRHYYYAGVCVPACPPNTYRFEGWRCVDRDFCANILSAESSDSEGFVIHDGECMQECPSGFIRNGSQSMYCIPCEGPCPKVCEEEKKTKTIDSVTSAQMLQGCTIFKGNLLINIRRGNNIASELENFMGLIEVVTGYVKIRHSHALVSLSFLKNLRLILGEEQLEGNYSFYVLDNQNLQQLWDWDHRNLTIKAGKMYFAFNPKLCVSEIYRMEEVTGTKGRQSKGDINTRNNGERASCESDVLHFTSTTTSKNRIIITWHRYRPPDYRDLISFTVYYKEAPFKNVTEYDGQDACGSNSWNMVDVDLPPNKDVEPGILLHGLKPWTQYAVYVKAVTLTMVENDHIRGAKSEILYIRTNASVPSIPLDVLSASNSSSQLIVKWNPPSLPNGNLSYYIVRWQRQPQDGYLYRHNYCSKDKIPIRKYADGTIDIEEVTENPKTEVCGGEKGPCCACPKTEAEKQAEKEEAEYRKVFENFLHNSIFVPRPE", "sequence (P08069 741-1367 limits assumed)": "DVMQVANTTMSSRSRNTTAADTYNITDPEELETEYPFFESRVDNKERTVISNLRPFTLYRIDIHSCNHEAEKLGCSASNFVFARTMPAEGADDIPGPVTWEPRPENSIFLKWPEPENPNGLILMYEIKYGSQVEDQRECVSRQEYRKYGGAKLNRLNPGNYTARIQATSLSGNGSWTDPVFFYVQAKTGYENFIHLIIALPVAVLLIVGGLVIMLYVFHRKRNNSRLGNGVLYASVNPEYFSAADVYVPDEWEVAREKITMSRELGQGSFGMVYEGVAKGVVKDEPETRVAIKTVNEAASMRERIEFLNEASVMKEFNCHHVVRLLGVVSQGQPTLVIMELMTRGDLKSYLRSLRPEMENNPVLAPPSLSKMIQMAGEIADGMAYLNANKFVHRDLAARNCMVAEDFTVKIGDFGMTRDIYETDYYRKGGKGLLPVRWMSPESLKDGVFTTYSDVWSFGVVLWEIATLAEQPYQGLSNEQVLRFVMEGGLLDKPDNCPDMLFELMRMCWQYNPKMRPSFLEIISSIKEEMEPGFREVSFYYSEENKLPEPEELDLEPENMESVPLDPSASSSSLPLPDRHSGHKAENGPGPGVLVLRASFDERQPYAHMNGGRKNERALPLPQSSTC"}, "[2]": {"experiment": "Cmax in CD1 mouse at 2.5 mg/kg, po", "format": "ADME, organism-based", "parameters": "dose 2.5 mg/kg, route oral", "conditions": "in vivo"}, "[3]": {"experiment": "Plasma concentration in CD1 mouse at 2.5 mg/kg, po measured at 8 hrs", "format": "ADME, organism-based", "parameters": "dose 2.5 mg/kg, route oral"}, "[4]": {"tested_on": "GEO", "experiment": "(§1) Antitumor activity against human GEO cells xenografted in nu/nu CD1 mouse assessed as tumor growth inhibition administered as intermittent dosing regimen relative to vehicle-treated control", "format": "functional"}, "[5]": {"tested_on": "Mus musculus", "experiment": "In vivo inhibition of IGF-1R phosphorylation in human GEO cells xenografted in nu/nu CD1 mouse at 2 mg/kg, po measured up to 48 hrs relative to control", "format": "functional", "method_in_brief": "(§2)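 Single oral dose of 2 mg/kg to mice bearing GEO colon cancer xenografts (IGF-1R/IGF-II autocrine loop). Phosphorylation of IGF-1R and of IR in tumors followed over time up to 48 h after dosing, expressed as inhibition versus control.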"}, "[6]": {"experiment": "Plasma concentration in CD1 mouse at 2.5 mg/kg, po measured at 24 hrs", "format": "ADME, organism-based", "parameters": "dose 2.5 mg/kg, route oral"}, "[7]": {"experiment": "Tmax in CD1 mouse at 2.5 mg/kg, po", "format": "ADME, organism-based", "parameters": "dose 2.5 mg/kg, route oral", "conditions": "in vivo"}, "[8]": {"experiment": "Oral bioavailability in CD1 mouse at 2.5 mg/kg", "format": "ADME, organism-based", "conditions": "plasma"}, "[9]": {"tested_on": "Mus musculus", "experiment": "In vivo inhibition of IR phosphorylation in human GEO cells xenografted in nu/nu CD1 mouse at 2 mg/kg, po measured up to 48 hrs relative to control", "format": "functional", "method_in_brief": "as §2"}, "[10]": {"experiment": "Clearance in CD1 mouse at 5 mg/kg, iv", "format": "ADME, organism-based", "parameters": "dose 5 mg/kg, route intravenous", "conditions": "in vivo"}, "[11]": {"experiment": "Antitumor activity against human GEO cells xenografted in nu/nu CD1 mouse assessed as tumor growth inhibition at 2 mg/kg, po q7d administered for 14 days measured twice per week relative to vehicle-treated control", "conditions": "336 h, read-out: TGI"}, "[12]": {"experiment": "Aqueous solubility of the compound", "format": "physicochemical", "conditions": "buffer"}, "[13]": {"experiment": "Volume of distribution at steady state in CD1 mouse at 5 mg/kg, iv", "format": "ADME, organism-based", "parameters": "dose 5 mg/kg, route intravenous", "conditions": "in vivo, read-out: Vdss"}, "[14]": {"experiment": "Clearance in CD1 mouse at 0.5 mg/kg, iv", "format": "ADME, organism-based", "parameters": "dose 0.5 mg/kg, route intravenous", "conditions": "in vivo"}, "[15]": {"experiment": "as §1", "format": "functional"}, "[16]": {"experiment": "Antitumor activity against human GEO cells xenografted in nu/nu CD1 mouse assessed as tumor growth inhibition at 5 mg/kg, po qd administered for 14 days measured twice per week relative to vehicle-treated control", "format": "functional", "conditions": "336 h, read-out: TGI", "method_in_brief": "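GEO human colon cancer xenografts in mice; oral dosing at 5 mg/kg once daily, days 1–14. Tumor volumes expressed as mean percentage of initial volume ± SE; TGI calculated relative to vehicle-treated group.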"}, "[17]": {"experiment": "Cmax in CD1 mouse at 5 mg/kg, po", "format": "ADME, organism-based", "parameters": "dose 5 mg/kg, route oral", "conditions": "in vivo"}, "[18]": {"experiment": "Oral bioavailability in CD1 mouse at 5 mg/kg", "format": "ADME, organism-based", "conditions": "plasma"}, "[19]": {"experiment": "Tmax in CD1 mouse at 5 mg/kg, po", "format": "ADME, organism-based", "parameters": "dose 5 mg/kg, route oral", "conditions": "in vivo"}, "[20]": {"experiment": "Plasma concentration in CD1 mouse at 5 mg/kg, po measured at 24 hrs", "format": "ADME, organism-based", "parameters": "dose 5 mg/kg, route oral"}, "[21]": {"experiment": "Volume of distribution at steady state in CD1 mouse at 0.5 mg/kg, iv", "format": "ADME, organism-based", "parameters": "dose 0.5 mg/kg, route intravenous", "conditions": "in vivo, read-out: Vdss"}, "[22]": {"experiment": "Plasma concentration in CD1 mouse at 5 mg/kg, po measured at 8 hrs", "format": "ADME, organism-based", "parameters": "dose 5 mg/kg, route oral"}},
  "note": "Active and inactive are the calls of the source. The rule behind the calls is not given here.",
  "data": [
    {"smiles": "C[C@]1(O)C[C@@H](c2nc(-c3ccc4ccc(-c5ccccc5)nc4c3)c3c(N)nccn32)C1", "values": [
      {"measurement": "T1/2", "setting": "[1]", "result": 12, "unit": "min"}
    ]},
    {"smiles": "CCOc1cc(-c2ccccc2)nc2cc(-c3nc([C@H]4C[C@@](C)(O)C4)n4ccnc(N)c34)ccc12", "values": [
      {"measurement": "Cmax", "setting": "[2]", "result": 2200, "unit": "nM"},
      {"measurement": "concentration at 8 h", "setting": "[3]", "result": 320, "unit": "nM"},
      {"measurement": "TGI", "setting": "[4]", "result": "Active"},
      {"measurement": "inhibition in vivo at 2 mg/kg", "setting": "[5]", "result": 80, "unit": "%"},
      {"measurement": "concentration at 24 h", "setting": "[6]", "result": "< 30", "unit": "nM"},
      {"measurement": "Tmax", "setting": "[7]", "result": 30, "unit": "min"},
      {"measurement": "bioavailability", "setting": "[8]", "result": 63, "unit": "%"},
      {"measurement": "inhibition in vivo at 2 mg/kg", "setting": "[9]", "result": 80, "unit": "%"},
      {"measurement": "clearance", "setting": "[10]", "result": 5, "unit": "mL/min/kg"},
      {"measurement": "inhibition in vivo at 2 mg/kg", "setting": "[11]", "result": 66, "unit": "%"},
      {"measurement": "solubility", "setting": "[12]", "result": "soluble"},
      {"measurement": "Vd", "setting": "[13]", "result": 1.5, "unit": "L/kg"}
    ]},
    {"smiles": "COc1cc(-c2ccccc2)nc2cc(-c3nc([C@H]4C[C@@](C)(O)C4)n4ccnc(N)c34)ccc12", "values": [
      {"measurement": "clearance", "setting": "[14]", "result": 17, "unit": "mL/min/kg"},
      {"measurement": "TGI", "setting": "[15]", "result": "<50", "unit": "%"},
      {"measurement": "inhibition in vivo at 5 mg/kg", "setting": "[16]", "result": 64, "unit": "%"},
      {"measurement": "Cmax", "setting": "[17]", "result": 3200, "unit": "nM"},
      {"measurement": "bioavailability", "setting": "[18]", "result": 74, "unit": "%"},
      {"measurement": "Tmax", "setting": "[19]", "result": 30, "unit": "min"},
      {"measurement": "concentration at 24 h", "setting": "[20]", "result": "< 30", "unit": "nM"},
      {"measurement": "Vd", "setting": "[21]", "result": 2.4, "unit": "L/kg"},
      {"measurement": "concentration at 8 h", "setting": "[22]", "result": 280, "unit": "nM"}
    ]}
  ]
}
